Results reported in ChEMBL document CHEMBL4400507, “Discovery of Novel Transient Receptor Potential Vanilloid 4 (TRPV4) Agonists as Regulators of Chondrogenic Differentiation: Identification of Quinazolin-4(3 H)-ones and in Vivo Studies on a Surgically Induced Rat Model of Osteoarthritis” (J Med Chem, 2019).
≈ marks a conversion by molar mass, not a printed value. Calls of active or inactive are those of the source. The rule behind the calls is not given here.

Assays:
[1] = target: T1, Transient receptor potential cation channel subfamily V member 4 (Homo sapiens, UniProt Q9HBA0); test: Agonist activity at recombinant human TRPV4 expressed in […] cells at 10 uM by SOX9 luciferase reporter gene assay; format: cell-based
T1 sequence (Q9HBA0 whole entry): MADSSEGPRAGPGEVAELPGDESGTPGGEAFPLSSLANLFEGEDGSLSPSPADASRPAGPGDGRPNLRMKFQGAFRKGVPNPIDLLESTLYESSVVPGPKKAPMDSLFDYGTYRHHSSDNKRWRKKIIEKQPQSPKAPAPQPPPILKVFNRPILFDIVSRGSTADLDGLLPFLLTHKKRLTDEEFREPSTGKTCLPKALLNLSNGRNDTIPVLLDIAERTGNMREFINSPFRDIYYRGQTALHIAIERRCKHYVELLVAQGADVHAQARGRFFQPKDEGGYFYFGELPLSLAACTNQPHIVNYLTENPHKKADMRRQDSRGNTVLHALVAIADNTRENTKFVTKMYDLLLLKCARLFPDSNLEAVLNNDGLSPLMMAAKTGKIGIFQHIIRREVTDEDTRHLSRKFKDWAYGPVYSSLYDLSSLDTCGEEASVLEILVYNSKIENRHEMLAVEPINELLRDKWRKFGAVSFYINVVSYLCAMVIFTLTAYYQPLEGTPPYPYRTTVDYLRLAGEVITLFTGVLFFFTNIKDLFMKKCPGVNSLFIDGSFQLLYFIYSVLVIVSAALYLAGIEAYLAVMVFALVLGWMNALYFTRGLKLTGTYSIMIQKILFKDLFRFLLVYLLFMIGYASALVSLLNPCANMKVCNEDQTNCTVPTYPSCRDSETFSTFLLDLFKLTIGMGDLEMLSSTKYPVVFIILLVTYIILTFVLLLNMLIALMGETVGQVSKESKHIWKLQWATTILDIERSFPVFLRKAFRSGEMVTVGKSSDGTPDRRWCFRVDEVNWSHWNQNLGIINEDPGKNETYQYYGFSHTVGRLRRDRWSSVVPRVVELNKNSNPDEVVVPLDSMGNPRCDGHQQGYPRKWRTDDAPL
Method in brief: (§1)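 ATDC5 cells stably carrying a SOX9 reporter gene construct and human TRPV4 (pcDNA3.1) were seeded at 2.0 × 10^4 cells/well and treated with compound. Luciferase luminescence was measured the next day.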

[2] = target: T1, Transient receptor potential cation channel subfamily V member 4; test: Agonist activity at recombinant human TRPV4 expressed in […] cells by SOX9 luciferase reporter gene assay; format: cell-based; method in brief: as §1
[3] = target: T1, Transient receptor potential cation channel subfamily V member 4; test: Agonist activity at recombinant human TRPV4 expressed in HEK293 cells assessed as increase in intracellular calcium level after 30 mins by Fura-2 AM/Pluronic F-127 probe based fluorescence assay; format: cell-based
Method in brief: (§2)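 HEK293 cells transiently expressing human TRPV4 were loaded with 5 µM Fura-2 AM plus 0.2% Pluronic F-127 for 30 min at 37 °C in HEPES buffer (pH 7.4, 1.8 mM CaCl2, 0.1% BSA). They were then washed and resuspended. Intracellular Ca2+ was read by Fura-2 ratio imaging (excitation 340/380 nm, emission 510 nm).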

[4] = target: Transient receptor potential cation channel subfamily V member 1 (Homo sapiens) (UniProt Q8NER1); test: Agonist activity at human TRPV1 assessed as increase in intracellular calcium level at 10 uM relative to control; format: cell-based
Chain of Transient receptor potential cation channel subfamily V member 1 (Homo sapiens) (Q8NER1 whole entry): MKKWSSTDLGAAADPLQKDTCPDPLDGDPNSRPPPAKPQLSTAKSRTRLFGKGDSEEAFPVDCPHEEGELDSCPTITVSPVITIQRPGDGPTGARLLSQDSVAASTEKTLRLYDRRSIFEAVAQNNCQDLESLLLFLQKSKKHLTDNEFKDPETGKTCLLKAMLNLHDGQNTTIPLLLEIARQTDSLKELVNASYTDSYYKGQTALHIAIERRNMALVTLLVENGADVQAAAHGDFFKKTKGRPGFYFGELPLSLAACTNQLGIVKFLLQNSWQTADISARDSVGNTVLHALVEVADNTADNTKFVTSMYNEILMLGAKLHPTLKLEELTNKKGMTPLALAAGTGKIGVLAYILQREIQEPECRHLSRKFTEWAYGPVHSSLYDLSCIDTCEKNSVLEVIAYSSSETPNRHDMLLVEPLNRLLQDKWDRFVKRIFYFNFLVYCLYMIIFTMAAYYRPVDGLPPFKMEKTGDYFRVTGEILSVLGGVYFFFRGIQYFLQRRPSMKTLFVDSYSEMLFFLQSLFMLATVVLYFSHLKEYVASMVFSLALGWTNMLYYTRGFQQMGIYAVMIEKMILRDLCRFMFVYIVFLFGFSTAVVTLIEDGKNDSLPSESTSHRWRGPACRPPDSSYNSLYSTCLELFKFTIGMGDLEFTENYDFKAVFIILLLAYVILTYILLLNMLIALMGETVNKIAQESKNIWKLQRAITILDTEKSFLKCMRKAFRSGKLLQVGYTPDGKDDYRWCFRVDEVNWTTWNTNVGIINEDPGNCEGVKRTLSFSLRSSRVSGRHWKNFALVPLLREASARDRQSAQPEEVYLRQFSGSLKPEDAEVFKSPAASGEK

[5] = Solubility of the compound in saline; format: physicochemical
[6] = target: T1, Transient receptor potential cation channel subfamily V member 4; test: Agonist activity at recombinant human TRPV4 expressed in HEK293 cells assessed as increase in intracellular calcium level at 10 uM after 30 mins by Fura-2 AM/Pluronic F-127 probe based fluorescence assay relative to control; format: cell-based; method in brief: as §2
[7] = system: Rattus norvegicus; test: Anti-osteoarthritis activity in Sprague-Dawley rat model of medial meniscal tear-induced osteoarthritis assessed as reduction in erosion of tibial plateau cartilage at 5 to 10 uM administered intra-articularly into operated knee twice per week for 3 consecutive weeks and measured at week 4; format: functional, organism-based
Method in brief: (§3)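 Male Sprague-Dawley rats, 8 weeks old. Medial meniscus cut through to mimic a complete tear. One week after surgery, rats were grouped by body weight: sham, MT vehicle, 5 μM, 10 μM. 50 µL saline or drug was injected intra-articularly into the operated knee twice weekly for 3 weeks, and knees were harvested at week 4. Sections of 5 μm were stained with safranin-O/Fast Green, and damaged width on the medial tibial plateau was measured by micrometer. Analysis by Dunnett's test; n = 5–15 per group.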

[8] = system: Rattus norvegicus; test: Induction of SOX9 mRNA expression in Sprague-Dawley rat model of medial meniscal tear-induced osteoarthritis at 5 to 10 uM administered intra-articularly into operated knee twice per week for 3 consecutive weeks measured after 21 days by RT-qPCR analysis; format: functional, organism-based
[9] = species on record: Homo sapiens; test: Induction of chondrogenesis in normal human articular chondrocytes at 62.5 nM preincubated for 30 mins followed by medium replacement and measured after 3 days by Alcian blue-staining based assay; format: functional, cell-based
Method in brief: (§4)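 Normal human articular chondrocytes were stimulated with agonist for 30 min, then the medium was replaced. After 3 days' culture, cells were fixed in 95% methanol and stained overnight with 0.1% Alcian blue 8GS in 0.1 N HCl. Dye was extracted with 6 M guanidine-HCl for 2 h at room temperature and read at OD 600 nm.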

[10] = species on record: Homo sapiens; test: Induction of chondrogenesis in normal human articular chondrocytes at 62.5 to 1000 nM preincubated for 30 mins followed by medium replacement and measured after 3 days by Alcian blue-staining based assay; format: functional, cell-based
Method in brief: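 Normal human articular chondrocytes were exposed to agonist for 30 min, then the medium was replaced and the cells cultured 3 days. They were fixed in 95% methanol and stained overnight with 0.1% Alcian blue in 0.1 N HCl. Dye was extracted with 6 M guanidine-HCl for 2 h at room temperature, and OD was read at 600 nm.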

[11] = system: Rattus norvegicus; test: Bone anabolic effect in Sprague-Dawley rat model of medial meniscal tear-induced osteoarthritis assessed as induction of new extracellular matrix generation at 10 uM administered intra-articularly into operated knee twice per week for 3 consecutive weeks and measured at week 4 by safranin-O/Fast Green staining-based microscopic analysis; format: functional, organism-based
[12] = system: Rattus norvegicus; test: Induction of aggrecan mRNA expression in Sprague-Dawley rat model of medial meniscal tear-induced osteoarthritis at 5 to 10 uM administered intra-articularly into operated knee twice per week for 3 consecutive weeks measured after 21 days by RT-qPCR analysis; format: functional, organism-based
[13] = system: Rattus norvegicus; test: Anti-osteoarthritis activity in Sprague-Dawley rat model of medial meniscal tear-induced osteoarthritis assessed as decrease in length of damage area at 5 to 10 uM administered intra-articularly into operated knee twice per week for 3 consecutive weeks and measured at week 4; format: functional, organism-based; method in brief: as §3
[14] = Genotoxicity in Salmonella typhimurium by Ames test; format: toxicity; details: salmonella enterica subsp. enterica serovar typhimurium
[15] = system: HL-60; test: Cytotoxicity against human HL60 cells assessed as reduction in cell viability; format: cell-based
Method in brief: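 HL-60 cell viability measured with an ATP-based assay.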

[16] = species on record: Homo sapiens; test: Induction of chondrogenesis in normal human articular chondrocytes at 500 nM preincubated for 30 mins followed by medium replacement and measured after 3 days by Alcian blue-staining based assay; format: functional, cell-based; method in brief: as §4
[17] = species on record: Homo sapiens; test: Induction of chondrogenesis in normal human articular chondrocytes at <500 nM preincubated for 30 mins followed by medium replacement and measured after 3 days by Alcian blue-staining based assay; format: functional, cell-based; method in brief: as §4
[18] = Drug level in rat synovial fluid lavage dosed directly in to knee joints and measured after 30 mins by LC-MS method; format: ADME, organism-based; details: in vivo, other, 0.5 h
Method in brief: (§5)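 Normal rats received an intra-articular knee injection. After euthanasia the joint was washed with saline and the synovial fluid lavage collected. Compound was quantified by LC-MS/MS and converted to joint concentration using the ratio of total protein in the lavage. Quantitation limits were 0.3–1 nmol/L.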

[19] = Toxicity in Sprague-Dawley rat model of medial meniscal tear-induced osteoarthritis assessed as death at 5 to 10 uM administered intra-articularly into operated knee twice per week for 3 consecutive weeks and measured at week 4; details: in vivo, other
Method in brief: (§6)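 Eight-week-old male SD rats, housed singly, had the medial meniscus cut. One week later they were grouped by body weight. The operated knee received 50 µL saline or 0, 5 or 10 µM solution intra-articularly twice weekly for 3 weeks, starting 1 week post-surgery. Deaths and systemic signs were checked by gross visual inspection, and final body weights were recorded. Rats were euthanized at week 4.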

[20] = Toxicity in Sprague-Dawley rat model of medial meniscal tear-induced osteoarthritis assessed as effect on body weight at 5 to 10 uM administered intra-articularly into operated knee twice per week for 3 consecutive weeks and measured at week 4; details: in vivo, other; method in brief: as §6
[21] = Systemic toxicity in Sprague-Dawley rat model of medial meniscal tear-induced osteoarthritis at 5 to 10 uM administered intra-articularly into operated knee twice per week for 3 consecutive weeks and measured at week 4; details: in vivo, other; method in brief: as §6
[22] = Drug level in rat synovial fluid lavage dosed directly in to knee joints and measured within 30 mins by LC-MS method; format: ADME, organism-based; details: in vivo, other, 0.5 h; method in brief: as §5

| Compound | Activity [1] | ECmax [2] | EC50 [3] | other results |
| --- | --- | --- | --- | --- |
| Cc1ccccc1-n1c(N2CCN(C)CC2)nc2c(Cl)cccc2c1=O | 0.4% | – | – | – |
| CCOC(=O)c1ccc(-n2c(N3CCC(N(C)C)C3)nc3c(F)cccc3c2=O)cc1 (stereo not drawn) | 2.2% | – | – | – |
| CN1CCN(c2nc3c(F)cccc3c(=O)n2-c2ccc(C(F)(F)F)cc2)CC1 | – | 2500 nM | 1440 nM | – |
| CN1CCN(c2nc3cc(F)ccc3c(=O)n2-c2ccc(OC(F)(F)F)cc2)CC1 | – | 625 nM | 663 nM | Activity [4]: 6.2% |
| CN1CCN(c2nc3c(F)cccc3c(=O)n2-c2ccc(Cc3ccccc3)cc2)CC1 | – | 312 nM | 670 nM | solubility [5]: 553 µg/mL (≈ 1290 µM); Activity [4]: 1.5% |
| CN1CCN(c2nc3c(Cl)cccc3c(=O)n2-c2ccc(Cl)cc2)CC1 | 19.9% | – | – | ECmax [6]: 19% |
| CN1CCN(c2nc3ccc(F)cc3c(=O)n2-c2ccc(OC(F)(F)F)cc2)CC1 | – | 2500 nM | 2060 nM | Activity [4]: 5% |
| CC(C)C[C@H](NC(=O)c1cc2ccccc2s1)C(=O)N1CCN(C(=O)[C@H](CO)NS(=O)(=O)c2ccc(Cl)cc2Cl)CC1 | – | – | 49 nM | – |
| CCOC(=O)c1ccc(-n2c(N3CCN(C)CC3)nc3c(Cl)cccc3c2=O)cc1 | 29.4% | – | – | – |
| COc1ccc(-n2c(N3CCN(C)CC3)nc3cc(F)ccc3c2=O)cc1 | 42.2% | 5000 nM | 4700 nM | – |
| CC(C)c1ccc(-n2c(N3CCN(C)CC3)nc3c(F)cccc3c2=O)cc1 | – | 2500 nM | 910 nM | – |
| CN1CCN(c2nc3c(F)cccc3c(=O)n2-c2ccc(Oc3ccc(F)cc3)cc2)CC1 [listing 1 of 2 here] | – | 20 nM | – | Activity [7]: Dose-dependent effect; Activity [8]: Dose-dependent effect; Activity [9]: Active; Activity [10]: Active; Activity [11]: Active; Activity [12]: Dose-dependent effect; Activity [13]: Dose-dependent effect; Activity [4]: 0.6% |
| CCOC(=O)c1ccc(-n2c(N3CCN(C)CC3)nc3c(F)cccc3c2=O)cc1 | – | 625 nM | 920 nM | – |
| CN1CCN(c2nc3cc(F)ccc3c(=O)n2-c2ccc(C(F)(F)F)cc2)CC1=O | 1.8% | – | – | – |
| Cc1ccc(-n2c(N3CCN(C)CC3)nc3c(Cl)cccc3c2=O)cc1 | 9% | – | – | – |
| CC(C)[C@H]1CN(c2nc3cc(F)ccc3c(=O)n2-c2ccc(C(F)(F)F)cc2)CCN1C | – | 5000 nM | > 30000 nM | – |
| CCN1CCN(c2nc3cc(F)ccc3c(=O)n2-c2ccc(OC)cc2)CC1 | 41% | – | 12200 nM | – |
| CN1CCN(c2nc3cccc(F)c3c(=O)n2-c2ccc(OC(F)(F)F)cc2)CC1 | – | 1250 nM | 1180 nM | Activity [4]: 3.7% |

| Compound | Activity [1] | ECmax [2] | EC50 [3] | other results |
| --- | --- | --- | --- | --- |
| CN1CCN(c2nc3cc(F)ccc3c(=O)n2-c2ccc(C(F)(F)F)cc2)CC12CC2 | 1.2% | – | – | – |
| CN1CCN(c2nc3c(F)cccc3c(=O)n2-c2ccc(Oc3ccccc3)cc2)CC1 | – | 39 nM | 125 nM | solubility [5]: 745 µg/mL (≈ 1730 µM); Activity [4]: 0.6% |
| CN1CCN(c2nc3c(F)cccc3c(=O)n2-c2ccc(SC(F)(F)F)cc2)CC1 | – | 156 nM | 200 nM | Activity [10]: Active; solubility [5]: 952 µg/mL (≈ 2170 µM); Activity [4]: 3.1% |
| Cc1cccc(-n2c(N3CCN(C)CC3)nc3c(Cl)cccc3c2=O)c1 | 1.5% | – | – | – |
| CN1CCN(c2nc3c(F)cccc3c(=O)n2-c2ccc(Oc3ccc(F)cc3)cc2)CC1 [listing 2 of 2 here] | – | – | 60 nM | Activity [14]: Non-Toxic; Activity [15]: Non-Toxic; solubility [5]: 743 µg/mL (≈ 1660 µM) |
| CC(C)C[C@H](NC(=O)c1cc2ccccc2s1)C(=O)NCCCN(C)S(=O)(=O)c1ccc(Cl)cc1Cl | – | 312 nM | 740 nM | Activity [16]: Active; solubility [5]: 3.6 µg/mL (≈ 6.31 µM); Activity [17]: inactive |
| COc1ccc(-n2c(N(C)CCN(C)C)nc3cc(F)ccc3c2=O)cc1 | 0% | – | – | – |
| COc1ccc(-n2c(N3CCN(C)CC3)nc3ccccc3c2=O)cc1 | 13.2% | – | – | – |
| CCOC(=O)c1ccc(-n2c(N3CCN(C)CC3)nc3c(Br)cccc3c2=O)cc1 | 7.8% | – | – | – |
| COc1cccc2c(=O)n(-c3ccc(C)cc3)c(N3CCN(C)CC3)nc12 | 1.3% | – | – | – |
| COc1ccc(-n2c(N3CCNCC3)nc3cc(F)ccc3c2=O)cc1 | 1.8% | – | – | – |
| CN1CCN(c2nc3cc(F)ccc3c(=O)n2-c2ccc(C(F)(F)F)cc2)CC1(C)C | 5% | 10000 nM | > 30000 nM | – |
| CN1CCN(c2nc3c(F)cccc3c(=O)n2-c2ccc(OC(F)(F)F)cc2)CC1 | – | 625 nM | 280 nM | solubility [5]: 951 µg/mL (≈ 2250 µM); Activity [4]: 2.2% |
| CCOC(=O)c1ccc(-n2c(N(C)C3CCN(C)C3)nc3c(F)cccc3c2=O)cc1 (stereo not drawn) | 0.3% | – | – | – |
| CC(C)C[C@H]1CN(c2nc3cc(F)ccc3c(=O)n2-c2ccc(C(F)(F)F)cc2)CCN1C | 0.9% | – | – | – |
| CCOC(=O)c1ccc(-n2c(N3CCN(C(C)C)CC3)nc3c(F)cccc3c2=O)cc1 | 1.9% | – | – | – |
| CN1CCN(c2nc3c(F)cccc3c(=O)n2-c2ccc(Oc3ccc(F)cc3)cc2)CC1.Cl | – | – | – | Drug uptake [18]: Not Active; Activity [19]: Non-Toxic; Activity [20]: Non-Toxic; Activity [21]: Non-Toxic; Drug uptake [22]: Active |
